# What was measured:
# Rattus norvegicus [1] = assay: Mean excretion of potassium in conscious rats at a dose of 100 mg/kg given orally; format: ADME, organism-based; design: dose 100 mg/kg, route oral; settings: in vivo, po
# Summary of the method: (§1)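 Secondary dose-response in male Sprague-Dawley rats (~160 g), fasted and hydrated as in the primary screen. Oral gavage at 0.3-100 mg/kg in 25 mL/kg saline/0.5% CMC, three cages of two rats per dose. Urine collected 5 h; Na, K, Cl, HCO3 measured. Values are mean excretion (mequiv), compared with controls at P < 0.05.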
# Rattus norvegicus [2] = assay: Mean excretion of chloride in conscious rats at a dose of 30 mg/kg given orally; format: ADME, organism-based; design: dose 30 mg/kg, route oral; settings: in vivo, po; summary of the method: as §1
# Rattus norvegicus [3] = assay: Mean excretion of chloride in conscious rats at a dose of 10 mg/kg given orally; format: ADME, organism-based; design: dose 10 mg/kg, route oral; settings: in vivo, po; summary of the method: as §1
# Rattus norvegicus [4] = species on record: Rattus norvegicus; assay: […]; format: ADME, organism-based, Urine; design: dose 3 mg/kg, route oral; settings: in vivo, po, 3 mg/kg
# Summary of the method: (§2)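 Male Sprague-Dawley rats, about 160 g, fasted 24 h and water withheld 1 1/2 h beforehand; food and water withheld during the test. Dosing by gavage with 25 mL/kg 0.9% saline containing 0.5% (carboxymethyl)cellulose, agent dissolved or suspended. Three cages of two rats each per dose, held in metabolism cages. Urine collected over 5 h. Volume given in mL, Na+ in mequiv. Significance versus control at P < 0.05.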
# Rattus norvegicus [5] = assay: Mean excretion of potassium in conscious rats at a dose of 0.3 mg/kg given orally; format: ADME, organism-based; design: dose 0.3 mg/kg, route oral; settings: in vivo, po; summary of the method: as §1
# Rattus norvegicus [6] = assay: Mean excretion of […] in conscious rats at a dose of 1.0 mg/kg given orally; format: ADME, organism-based; design: dose 1 mg/kg, route oral; settings: in vivo, po; summary of the method: as §2
# Rattus norvegicus [7] = assay: Mean excretion of chloride in conscious rats at a dose of 3.0 mg/kg given orally; format: ADME, organism-based; design: dose 3 mg/kg, route oral; settings: in vivo, po; summary of the method: as §1
# Rattus norvegicus [8] = assay: Mean excretion of potassium in conscious rats at a dose of 30 mg/kg given orally; format: ADME, organism-based; design: dose 30 mg/kg, route oral; settings: in vivo, po; summary of the method: as §1
# Rattus norvegicus [9] = assay: Mean excretion of potassium in conscious rats at a dose of 10 mg/kg given orally; format: ADME, organism-based; design: dose 10 mg/kg, route oral; settings: in vivo, po; summary of the method: as §1
# Rattus norvegicus [10] = assay: Mean excretion of sodium in conscious rats at a dose of 100 mg/kg given orally; format: ADME, organism-based; design: dose 100 mg/kg, route oral; settings: in vivo, po; summary of the method: as §2
# Rattus norvegicus [11] = species on record: Rattus norvegicus; assay: […]; format: ADME, organism-based, Urine; design: dose 100 mg/kg, route oral; settings: in vivo, po, 100 mg/kg; summary of the method: as §2
# Rattus norvegicus [12] = assay: Mean excretion of sodium in conscious rats at a dose of 0.3 mg/kg given orally; format: ADME, organism-based; design: dose 0.3 mg/kg, route oral; settings: in vivo, po; summary of the method: as §2
# Rattus norvegicus [13] = species on record: Rattus norvegicus; assay: […]; format: ADME, organism-based, Urine; design: dose 1 mg/kg, route oral; settings: in vivo, po, 1 mg/kg
# Summary of the method: (§3)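 Dose-response test in male Sprague-Dawley rats of about 160 g, fasted 24 h, with water withheld 1½ h before and during the test. Each rat got a single gavage of 25 mL/kg 0.9% saline with 0.5% carboxymethylcellulose carrying the agent (0.3–100 mg/kg range). Rats were housed two per metabolism cage, and urine was collected for 5 h. Mean urine volume (mL) was compared with controls (P < 0.05).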
# [14] = Diuretic activity at 40 mg/kg (screening dose-84.7 umol/kg) in […] in a one stage experiment; T/C = urine vol of treated rats / urine vol of control rats; format: functional
# Summary of the method: (§4)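 40 mg/kg given by gavage in 25 mL/kg 0.9% saline with 0.5% (carboxymethyl)cellulose. Four rats per agent, two per metabolism cage; 20 controls; 5 h urine. T/C = treated/control urine volume. Stage-1 T/C of 1.66 or more leads to stage 2; product T/C1·T/C2 of 3.34 or more counts as active.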
# Rattus norvegicus [15] = assay: Mean excretion of potassium in conscious rats at a dose of 1.0 mg/kg given orally; format: ADME, organism-based; design: dose 1 mg/kg, route oral; settings: in vivo, po; summary of the method: as §1
# Rattus norvegicus [16] = assay: Mean excretion of sodium in conscious rats at a dose of 3.0 mg/kg given orally; format: ADME, organism-based; design: dose 3 mg/kg, route oral; settings: in vivo, po; summary of the method: as §2
# Rattus norvegicus [17] = assay: Mean excretion of sodium in conscious rats at a dose of 10 mg/kg given orally; format: ADME, organism-based; design: dose 10 mg/kg, route oral; settings: in vivo, po; summary of the method: as §2
# Rattus norvegicus [18] = species on record: Rattus norvegicus; assay: […]; format: ADME, organism-based, Urine; design: dose 10 mg/kg, route oral; settings: in vivo, po, 10 mg/kg; summary of the method: as §2
# Rattus norvegicus [19] = assay: Mean excretion of Cl- in conscious rats at a dose of 0.3 mg/kg given orally; format: ADME, organism-based, Urine; design: dose 0.3 mg/kg, route oral; settings: in vivo, po; summary of the method: as §3
# Rattus norvegicus [20] = assay: Mean excretion of sodium in conscious rats at a dose of 30 mg/kg given orally; format: ADME, organism-based; design: dose 30 mg/kg, route oral; settings: in vivo, po; summary of the method: as §2
# [21] = Diuretic activity at 40 mg/kg (screening dose-84.7 umol/kg) in […] in a two stage experiment; T/C1.2 = urine vol of treated rats / urine vol of control rats; format: functional; summary of the method: as §4
# Rattus norvegicus [22] = assay: Mean excretion of chloride in conscious rats at a dose of 100 mg/kg given orally; format: ADME, organism-based; design: dose 100 mg/kg, route oral; settings: in vivo, po; summary of the method: as §1
# Rattus norvegicus [23] = species on record: Rattus norvegicus; assay: […]; format: ADME, organism-based, Urine; design: dose 0.3 mg/kg, route oral; settings: in vivo, po, 0.3 mg/kg; summary of the method: as §3
# Rattus norvegicus [24] = assay: Mean excretion of potassium in conscious rats at a dose of 3.0 mg/kg given orally; format: ADME, organism-based; design: dose 3 mg/kg, route oral; settings: in vivo, po; summary of the method: as §1
# Rattus norvegicus [25] = assay: Mean excretion of chloride in conscious rats at a dose of 1.0 mg/kg given orally; format: ADME, organism-based; design: dose 1 mg/kg, route oral; settings: in vivo, po; summary of the method: as §1
# Rattus norvegicus [26] = species on record: Rattus norvegicus; assay: […]; format: ADME, organism-based, Urine; design: dose 30 mg/kg, route oral; settings: in vivo, po, 30 mg/kg; summary of the method: as §2
# [27] = Diuretic activity at 40 mg/kg (screening dose-84 umol/kg) in male […] in a two stage experiment; T/C1.2 = urine vol of treated rats / urine vol of control rats; format: functional; summary of the method: as §4
# [28] = Diuretic activity at 40 mg/kg (screening dose-84 umol/kg) in male […] in a one stage experiment; T/C = urine vol of treated rats / urine vol of control rats; format: functional; summary of the method: as §4
# [29] = Diuretic activity at 40 mg/kg (screening dose-90.5 umol/kg) in […] in a one stage experiment; T/C = urine vol of treated rats / urine vol of control rats; format: functional; summary of the method: as §4
Structure (SMILES),Mean excretion of K+ (Rattus norvegicus [1]),Mean excretion of Cl- (Rattus norvegicus [2]),Mean excretion of Cl- (Rattus norvegicus [3]),Mean urine volume (Rattus norvegicus [4]),Mean excretion of K+ (Rattus norvegicus [5]),Mean excretion of Na+ (Rattus norvegicus [6]),Mean excretion of Cl- (Rattus norvegicus [7]),Mean excretion of K+ (Rattus norvegicus [8]),Mean excretion of K+ (Rattus norvegicus [9]),Mean excretion of Na+ (Rattus norvegicus [10]),Mean urine volume (Rattus norvegicus [11]),Mean excretion of Na+ (Rattus norvegicus [12]),Mean urine volume (Rattus norvegicus [13]),T/C 1 [14],Mean excretion of K+ (Rattus norvegicus [15]),Mean excretion of Na+ (Rattus norvegicus [16]),Mean excretion of Na+ (Rattus norvegicus [17]),Mean urine volume (Rattus norvegicus [18]),Mean excretion of Cl- (Rattus norvegicus [19]),Mean excretion of Na+ (Rattus norvegicus [20]),other results
COc1ccc(C(CN(C)C)c2nnc3n2-c2ccc(Cl)cc2C(c2ccccc2)=NC3)cc1 (configuration not stated),0.26 m equiv,1.55 m equiv,0.93 m equiv,4.98 mL,0.23 m equiv,0.66 m equiv,0.75 m equiv,0.18 m equiv,0.19 m equiv,1.91 m equiv,12.25 mL,0.67 m equiv,4.81 mL,2.77,0.25 m equiv,0.68 m equiv,0.93 m equiv,5.74 mL,0.71 m equiv,1.58 m equiv,T/C 1.2 [21]: 5.57; Mean excretion of Cl- (Rattus norvegicus [22]): 1.65 m equiv; Mean urine volume (Rattus norvegicus [23]): 4.13 mL; Mean excretion of K+ (Rattus norvegicus [24]): 0.23 m equiv; Mean excretion of Cl- (Rattus norvegicus [25]): 0.71 m equiv; Mean urine volume (Rattus norvegicus [26]): 10.47 mL
CN(C)CC(c1ccccc1)c1nnc2n1-c1ccc(Cl)cc1C(c1ccccc1Cl)=NC2 (configuration not stated),–,–,–,–,–,–,–,–,–,–,–,–,–,–,–,–,–,–,–,–,T/C 1.2 [27]: 2.66; T/C 1 [28]: 1.87
CN(C)CC(c1ccccc1)c1nnc2n1-c1ccccc1C(c1ccccc1Cl)=NC2 (configuration not stated),–,–,–,–,–,–,–,–,–,–,–,–,–,–,–,–,–,–,–,–,T/C 1 [29]: 1.62
COc1ccccc1C(CN(C)C)c1nnc2n1-c1ccc(Cl)cc1C(c1ccccc1)=NC2 (configuration not stated),0.26 m equiv,0.76 m equiv,0.71 m equiv,5.38 mL,0.17 m equiv,0.6 m equiv,0.8 m equiv,0.23 m equiv,0.22 m equiv,0.6 m equiv,4.56 mL,0.63 m equiv,5.08 mL,2.69,0.23 m equiv,0.68 m equiv,0.72 m equiv,4.92 mL,0.69 m equiv,0.61 m equiv,T/C 1.2 [21]: 5.03; Mean excretion of Cl- (Rattus norvegicus [22]): 0.69 m equiv; Mean urine volume (Rattus norvegicus [23]): 4.8 mL; Mean excretion of K+ (Rattus norvegicus [24]): 0.24 m equiv; Mean excretion of Cl- (Rattus norvegicus [25]): 0.69 m equiv; Mean urine volume (Rattus norvegicus [26]): 5.19 mL
CN(C)CC(c1cccc(Cl)c1)c1nnc2n1-c1ccc(Cl)cc1C(c1ccccc1)=NC2 (configuration not stated),–,–,–,–,–,–,–,–,–,–,–,–,–,–,–,–,–,–,–,–,T/C 1.2 [27]: 3.2; T/C 1 [28]: 1.86

# Reference: ChEMBL document CHEMBL1124476, “1-(2-aminoethyl)-6-aryl-4H- [1,2,4]triazolo[4,3-a][1,4]benzodiazepines with diuretic and natriuretic activity” (J Med Chem, 1989)
